Bioassay records deposited in PubChem by several laboratories.
Rows were chosen to be rich in hits. Some 3.5% of all compounds tested hit in one or more screens of this group.
ERa SRC1 inh = blocks coactivator binding to human estrogen receptor alpha; P03372; TR-FRET ER-alpha LBD / SRC-1 peptide, estradiol-bound; inhibition, % at 25.6 µM; hit rate 1.7% among 86,000; AID 629; in the data active means inhibition above about 50%;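 further: 0% = receptor plus peptide control and 100% = peptide only without receptor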
ERa coact pot = enhances coactivator binding to human estrogen receptor alpha. hit rate 1.3% among 86,000. coactivator binding (% of control), % at 25.6 µM. TR-FRET ERalpha-LBD/SRC-Cy5 coactivator binding, 2 h; 100 = basal binding, no effect. P03372. AID 639; in the data active means activity above about 200%;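 further: binding measured in presence of low estradiol as agonist stimulus; 0% = peptide alone without receptor and 100% = receptor with peptide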
sEH activator = activators of human soluble epoxide hydrolase. P34913. purified human sEH enzymatic activity, activator screen. activation, % at 2 µM. hit rate 0.04% among 91,000. AID 717; in the data active means activation above about 37%
Target sequence (P34913 whole entry, looked up): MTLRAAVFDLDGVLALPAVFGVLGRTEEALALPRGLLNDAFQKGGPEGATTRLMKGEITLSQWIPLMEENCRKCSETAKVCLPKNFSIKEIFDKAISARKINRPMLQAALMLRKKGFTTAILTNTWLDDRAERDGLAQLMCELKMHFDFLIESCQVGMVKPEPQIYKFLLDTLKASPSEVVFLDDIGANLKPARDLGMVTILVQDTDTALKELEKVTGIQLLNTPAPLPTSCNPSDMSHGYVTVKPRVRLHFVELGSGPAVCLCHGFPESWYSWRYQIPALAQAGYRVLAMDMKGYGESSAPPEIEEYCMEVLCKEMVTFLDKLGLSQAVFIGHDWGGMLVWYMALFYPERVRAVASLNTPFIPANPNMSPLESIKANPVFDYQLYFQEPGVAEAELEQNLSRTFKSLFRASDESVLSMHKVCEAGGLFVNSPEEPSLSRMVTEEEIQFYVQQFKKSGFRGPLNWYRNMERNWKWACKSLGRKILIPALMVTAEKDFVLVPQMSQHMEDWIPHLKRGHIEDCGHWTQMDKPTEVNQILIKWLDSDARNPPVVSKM
HIV Rev-RRE inh = inhibitors of HIV-1 Rev-RRE RNA interaction; P05866; inhibition, % at 8 µM; hit rate 0.79% among 97,000; AID 704; Rev peptide-RRE RNA binding, FRET;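 active means inhibition above the screen-wide mean plus 3 SD, cut at about 35% in these data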;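 further: 0% = median DMSO wells and 100% = median Neomycin B control wells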
Target sequence (P05866 whole entry, looked up): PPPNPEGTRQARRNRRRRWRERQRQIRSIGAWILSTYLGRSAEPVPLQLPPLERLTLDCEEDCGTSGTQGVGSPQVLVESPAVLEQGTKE
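Assay system: labelled RRE RNA duplex and labelled Rev peptide / Medium: HEPES pH 7.5 salt buffer with EDTA / Reagent: labelled Rev peptide / Schedule: 5 + 15 min at 25 °C / Signal: FRET, excitation 480 nm, emission 540 nm donor and 671 nm acceptor / Benchmarks: DMSO and neomycin B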
sEH inhibitor = blocks human soluble epoxide hydrolase activity; P34913; recombinant human sEH enzymatic activity assay; inhibition, % at 2 µM; hit rate 0.34% among 91,000; in the data active means inhibition above about 80%
ERb coact inh = ER-beta (human) coactivator binding inhibition; Q92731; TR-FRET ER-beta LBD / SRC1-Cy5 peptide binding; receptor agonist-loaded with 1 µM estradiol; inhibition, % at 25.6 µM; hit rate 1.3% among 86,000; AID 633;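 active means compounds whose percent inhibition of the receptor-coactivator binding signal exceeds about 50% in the single-dose screen, limit read from the data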;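 further: 0% = receptor plus peptide wells without compound and 100% = peptide-only wells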
Active calls of the source: *; [ ] = remark or other dose.

How did CCOCCCNc1nc2c(C)cccn2c(=O)c1/C=C1\SC(=S)N(CC(C)C)C1=O do in these assays?
sEH activator: -6.1; HIV Rev-RRE inh: 43.6*; sEH inhibitor: 9.9

What do the screens show for `OCCCc1nc2n(n1)C(c1ccccc1)C=C(c1ccc(F)cc1)N2` (configuration not stated)?
ERa SRC1 inh: -22.9; ERa coact pot: 110.1; sEH activator: -12.3; HIV Rev-RRE inh: 34.0; sEH inhibitor: 14.8; ERb coact inh: -26.4

Results for Cc1ccc(/C=c2\sc3nc(-c4ccco4)nn3c2=O)o1 ?
ERa SRC1 inh: 70.1*; ERa coact pot: 112.7; sEH activator: 3.8; HIV Rev-RRE inh: -9.3; sEH inhibitor: -0.4; ERb coact inh: 64.3*[fluorescence artefact?]

Results for O=C(Nc1ccc(-c2nc3ccc(NC(=O)c4cccs4)cc3[nH]2)cc1)c1cccs1 ?
ERa SRC1 inh: 91.4*[fluorescence artefact?]; ERa coact pot: 107.5; sEH activator: 12.0; HIV Rev-RRE inh: 1.2; sEH inhibitor: -15.4; ERb coact inh: 55.5*

How did Cc1cc(C(=O)CSc2nnc(-c3ccc(OC(F)F)cc3)o2)c(C)n1Cc1cccs1 do in these assays?
ERa SRC1 inh: 54.5*[fluorescence artefact?]; ERa coact pot: 149.9; sEH activator: 1.8; HIV Rev-RRE inh: 4.4; sEH inhibitor: -1.2; ERb coact inh: 44.3

What do the screens show for `O=C(NCc1ccc2c(c1)OCO2)C1CCN(Cc2cnn(-c3ccccc3)c2-n2cccc2)CC1`?
ERa SRC1 inh: -4.3; ERa coact pot: 119.1; sEH activator: -84.4; HIV Rev-RRE inh: 10.4; sEH inhibitor: 84.1*; ERb coact inh: -2.1

Results for N#CC1=C(N)N(c2ccccc2)C2=C(C(=O)CCC2)C1c1cccs1 (configuration not stated) ?
ERa SRC1 inh: 25.3; ERa coact pot: 74.9; sEH activator: -11.0; HIV Rev-RRE inh: 15.9; sEH inhibitor: 13.6; ERb coact inh: 27.4

How did CN1C(=O)COc2ccc(C(=O)c3oc4ccccc4c3-c3cnc4c(c3)COc3ccccc3-4)cc21 do in these assays?
ERa SRC1 inh: 15.7; ERa coact pot: 317.4*[fluorescence artefact?]; sEH activator: -2.9; HIV Rev-RRE inh: -3.2; sEH inhibitor: 2.6; ERb coact inh: 21.1

Results for Oc1ccc(Nc2nc3ccccc3nc2Nc2ccc(O)cc2)cc1 ?
ERa SRC1 inh: 73.4*[fluorescence artefact?]; ERa coact pot: 13.7; sEH activator: -5.0; HIV Rev-RRE inh: 0.5; sEH inhibitor: 7.5; ERb coact inh: 83.2*[fluorescence artefact?]

How did Cc1ccc(CNC(=O)c2cn(C3CCCCC3)c(=O)c3c2c2ccccc2n3C)o1 do in these assays?
ERa SRC1 inh: -0.3; ERa coact pot: 74.0; sEH activator: 4.3; HIV Rev-RRE inh: 9.0; sEH inhibitor: -4.0; ERb coact inh: 13.5

What do the screens show for `Cc1ccc(-n2c(Cc3cccs3)nnc2SCC(N)=O)cc1`?
ERa SRC1 inh: -4.6; ERa coact pot: 97.7; sEH activator: -3.7; HIV Rev-RRE inh: 6.3; sEH inhibitor: 4.0; ERb coact inh: -10.5

What do the screens show for `CN1CCN(C2=Cc3ccccc3Sc3cc(F)ccc32)CC1`?
ERa SRC1 inh: 1.2; ERa coact pot: 56.4; sEH activator: -7.5; HIV Rev-RRE inh: -3.5; sEH inhibitor: 7.2; ERb coact inh: 2.5

Results for CCOC(=O)c1cc(-c2ccc(/C=N\n3cnnc3)o2)ccc1Cl ?
ERa SRC1 inh: -2.0; ERa coact pot: 98.2; sEH activator: -22.2; HIV Rev-RRE inh: 3.4; sEH inhibitor: 26.3; ERb coact inh: -8.8

What do the screens show for `Cc1nnc(SCc2ccccc2)nc1/C=C/NOCc1ccc(Cl)cc1Cl`?
ERa SRC1 inh: 1.4; ERa coact pot: 92.2; sEH activator: 16.7; HIV Rev-RRE inh: 11.1; sEH inhibitor: -18.3; ERb coact inh: 16.0

How did O=C1OC(Nc2ccc3c(c2)OCO3)c2ccccc21 (configuration not stated) do in these assays?
ERa SRC1 inh: 34.9; ERa coact pot: 73.9; sEH activator: -4.0; HIV Rev-RRE inh: 6.8; sEH inhibitor: 5.1; ERb coact inh: 52.0*

Results for O=[n+]1c2c(n([O-])c3cc(F)c(N4CCCC4)cc31)CCC2 ?
ERa SRC1 inh: 37.5; ERa coact pot: 41.3; sEH activator: 2.6; HIV Rev-RRE inh: 66.4*[fluorescence artefact?]; sEH inhibitor: 0.2; ERb coact inh: 46.3

What do the screens show for `CCCCc1ccc(-c2ccc(Br)cc2O)nc1`?
ERa SRC1 inh: -3.6; ERa coact pot: 98.2; sEH activator: -15.4; HIV Rev-RRE inh: 2.3; sEH inhibitor: 13.9; ERb coact inh: -4.9

What do the screens show for `Cc1ccccc1C1C(C#N)=C2N=C(N)c3c(sc4c3CCCCC4)N2C2=C1C(=O)CCC2` (configuration not stated)?
sEH activator: -18.4; HIV Rev-RRE inh: 66.3*; sEH inhibitor: 19.8

Results for COc1ccc2nc3oc(C(=O)N4CCC(C(N)=O)CC4)cc3cc2c1 ?
ERa SRC1 inh: -1.4; ERa coact pot: 119.1; sEH activator: 2.5; HIV Rev-RRE inh: 1.6; sEH inhibitor: -4.9; ERb coact inh: 4.4

Results for O=C1CCC(=O)N1c1ccccc1-c1ccccc1 ?
ERa SRC1 inh: -4.1; ERa coact pot: 117.5; sEH activator: 1.4; HIV Rev-RRE inh: 8.0; sEH inhibitor: -1.8; ERb coact inh: 0.2

What do the screens show for `COc1ccc(N/C(=C(/C(Cl)=C(Cl)Cl)[N+](=O)[O-])n2nnc3ccccc32)cc1OC`?
ERa SRC1 inh: 1.8; ERa coact pot: 64.6; sEH activator: -0.1; HIV Rev-RRE inh: 38.3*; sEH inhibitor: -4.3; ERb coact inh: 22.9

What do the screens show for `Cc1cc(=O)oc(C)c1C(=O)Nc1ccc2nsnc2c1`?
ERa SRC1 inh: 6.6; ERa coact pot: 106.6; HIV Rev-RRE inh: 8.8; ERb coact inh: 6.1

What do the screens show for `CN1CCCc2cc(C=O)ccc21`?
ERa SRC1 inh: -1.8; ERa coact pot: 98.8; sEH activator: 3.4; HIV Rev-RRE inh: 4.1; sEH inhibitor: 2.1; ERb coact inh: -2.2

What do the screens show for `O=C(Nc1cccc(-c2cnc3ccccc3n2)c1)c1cccc(NC(=O)c2ccco2)c1`?
ERa SRC1 inh: 59.2*; ERa coact pot: 243.8*[fluorescence artefact?]; sEH activator: -7.9; HIV Rev-RRE inh: 2.6; sEH inhibitor: 9.7; ERb coact inh: 35.4

Results for Cc1ccc(-c2nc(S(=O)(=O)c3ccc(F)cc3)c(SCC(=O)NCC3CCCO3)o2)cc1 (configuration not stated) ?
ERa SRC1 inh: 66.5*[fluorescence artefact?]; ERa coact pot: 106.7; sEH activator: 9.3; HIV Rev-RRE inh: -2.8; sEH inhibitor: -9.9; ERb coact inh: 24.9

How did CCOC(=O)c1c2c(n(C)c1COC)C(=O)C(=O)c1ccc(Br)cc1-2 do in these assays?
ERa SRC1 inh: 84.7*; ERa coact pot: 57.4; sEH activator: 5.2; HIV Rev-RRE inh: 12.2; sEH inhibitor: -2.6; ERb coact inh: 33.2

What do the screens show for `Cc1nn(CC(=O)NCCN2CCOCC2)c(C)c1[N+](=O)[O-]`?
sEH activator: -4.1; HIV Rev-RRE inh: 7.3; sEH inhibitor: 6.3

How did CCn1c(O)c(N=NC(=O)CNC(=O)/C=C/c2ccco2)c2ccccc21 do in these assays?
ERa SRC1 inh: -1.8; ERa coact pot: 95.0; sEH activator: -11.4; HIV Rev-RRE inh: -3.4; sEH inhibitor: 11.8; ERb coact inh: -13.2

How did Cc1ccc2cc(C3C(C#N)=C(N)Oc4c3ccc3cccnc43)c(=O)[nH]c2c1 (configuration not stated) do in these assays?
ERa SRC1 inh: 25.6; ERa coact pot: 66.5; sEH activator: 13.2; HIV Rev-RRE inh: 6.8; sEH inhibitor: -14.5; ERb coact inh: 34.8

Results for O=C(Cc1cccc2ccccc12)N/N=C/c1ccc(OC(=O)/C=C/c2ccco2)cc1 ?
ERa SRC1 inh: 65.4*[fluorescence artefact?]; ERa coact pot: 88.2; sEH activator: -37.0; HIV Rev-RRE inh: 12.8; sEH inhibitor: 37.0; ERb coact inh: 47.6
